Laboratory results from ChEMBL document CHEMBL4138162, “Design and synthesis of small molecule agonists of EphA2 receptor” (Eur J Med Chem, 2018).
Active and inactive are the calls of the source. The rule behind the calls is not given here.

biological target: Ephrin type-A receptor 2 (Homo sapiens) (UniProt P29317); assay: Agonist activity against EphA2 (unknown origin) overexpressed in MDA-MB-231-A2 cells assessed as increase in phosphorylated EphA2 levels at 50 uM after 30 mins by immunoprecipitation and immunoblot assay; format: cell-based
Sequence (P29317 whole entry): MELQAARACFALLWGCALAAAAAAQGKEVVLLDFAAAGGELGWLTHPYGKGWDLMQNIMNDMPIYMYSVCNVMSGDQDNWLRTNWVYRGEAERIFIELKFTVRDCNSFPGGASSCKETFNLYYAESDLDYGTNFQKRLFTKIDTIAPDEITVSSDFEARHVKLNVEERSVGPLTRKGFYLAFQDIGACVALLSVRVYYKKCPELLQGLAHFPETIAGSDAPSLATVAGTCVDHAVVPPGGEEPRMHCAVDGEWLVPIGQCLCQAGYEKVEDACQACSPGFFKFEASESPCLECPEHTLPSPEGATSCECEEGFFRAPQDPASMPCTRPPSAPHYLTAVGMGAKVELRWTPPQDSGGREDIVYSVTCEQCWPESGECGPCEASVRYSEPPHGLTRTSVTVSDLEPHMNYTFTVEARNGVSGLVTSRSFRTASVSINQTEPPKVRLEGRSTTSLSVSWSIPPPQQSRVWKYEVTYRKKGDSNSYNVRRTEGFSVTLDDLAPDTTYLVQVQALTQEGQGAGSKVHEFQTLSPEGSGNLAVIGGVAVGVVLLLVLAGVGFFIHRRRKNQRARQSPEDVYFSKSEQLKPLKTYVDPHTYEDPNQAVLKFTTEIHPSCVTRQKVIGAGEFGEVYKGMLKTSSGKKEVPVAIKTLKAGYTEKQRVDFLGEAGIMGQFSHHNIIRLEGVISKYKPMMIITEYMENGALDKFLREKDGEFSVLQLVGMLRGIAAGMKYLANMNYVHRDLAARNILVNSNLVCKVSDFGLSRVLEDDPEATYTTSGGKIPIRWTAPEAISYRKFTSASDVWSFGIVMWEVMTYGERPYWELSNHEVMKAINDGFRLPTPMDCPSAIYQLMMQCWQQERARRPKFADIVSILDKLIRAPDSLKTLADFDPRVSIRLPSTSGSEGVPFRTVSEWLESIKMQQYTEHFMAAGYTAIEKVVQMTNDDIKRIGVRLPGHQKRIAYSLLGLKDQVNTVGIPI
Method in brief: (§1)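 MDA-MB-231 cells stably overexpressing EphA2 (kept in 1 µg/ml puromycin) were plated at 100,000 cells/well, grown 24 h, then treated 30 min with compound (2, 10, 50 µM; DMSO stock at 200× final, 0.5% DMSO vehicle). Lysates in modified RIPA were immunoprecipitated with ephrin-A1-Fc on Protein G beads. Blots were probed for pEphA/B and EphA2, and pEphA2/total EphA2 was quantified by band densitometry.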

Activity	Structure (SMILES)
Active	COc1cc2nc(N3CCN(C(=O)CCCCCCCCCCC(=O)N4CCN(c5nc(N)c6cc(OC)c(OC)cc6n5)CC4)CC3)nc(N)c2cc1OC

biological target: Ephrin type-A receptor 2 (Homo sapiens) (UniProt P29317); assay: Binding affinity to EphA2 in human MDA-MB-231 cells assessed as induction of EphA2 receptor internalization at 0.4 uM after 1 hr by immunofluorescence microscopy; format: cell-based
Method in brief: (§2)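 MDA-MB-231 cells on fibronectin-coated coverslips, 24–48 h after seeding, treated 1 h with compound (0.4–50 µM) in 0.5% DMSO. Cells were then PFA-fixed on ice, permeabilized with NP-40 and immunostained with anti-EphA2 (D7) plus Alexa Fluor 488 secondary, with DAPI counterstain. Surface versus intracellular EphA2 was judged by fluorescence microscopy. Three independent repeats.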

Activity	Structure (SMILES)
Active	COc1cc2nc(N3CCN(C(=O)CCCCCCCCCCC(=O)N4CCN(c5nc(N)c6cc(OC)c(OC)cc6n5)CC4)CC3)nc(N)c2cc1OC

biological target: Ephrin type-A receptor 2 (Homo sapiens) (UniProt P29317); assay: Binding affinity to EphA2 in human MDA-MB-231 cells assessed as induction of EphA2 receptor internalization at 50 uM after 1 hr by immunofluorescence microscopy; format: cell-based; method in brief: as §2

Activity	Structure (SMILES)
Active	COc1cc2nc(N3CCN(C(=O)C4COc5ccccc5O4)CC3)nc(N)c2cc1OC (centres undefined)

biological target: Ephrin type-A receptor 2 (Homo sapiens) (UniProt P29317); assay: Agonist activity against EphA2 (unknown origin) overexpressed in MDA-MB-231-A2 cells assessed as increase in phosphorylated EphA2 levels at 2 to 50 uM after 30 mins by immunoprecipitation and immunoblot assay relative to 50 uM doxazosin; format: cell-based; method in brief: as §1

Structure (SMILES)	Activity
COc1ccc(CC(=O)N2CCN(c3nc(N)c4cc(OC)c(OC)cc4n3)CC2)cc1	Active
COc1cc2nc(N3CCN(C(=O)Cc4ccc(OCc5ccccc5)cc4)CC3)nc(N)c2cc1OC	Active
COc1cc2nc(N3CCN(C(=O)c4ccc5ccccc5c4)CC3)nc(N)c2cc1OC	Active
COc1cc2nc(N3CCN(C(=O)Cc4ccc5ccccc5c4)CC3)nc(N)c2cc1OC	Active
COc1cccc(CC(=O)N2CCN(c3nc(N)c4cc(OC)c(OC)cc4n3)CC2)c1	Active
CCC(=O)N1CCN(c2nc(N)c3cc(OC)c(OC)cc3n2)CC1	inactive
COc1cc2nc(N3CCN(C(=O)Cc4ccc(OCc5ccccc5)cc4)CC3)nc(N3CCCC3)c2cc1OC	inactive
CCCC(=O)N1CCN(c2nc(N)c3cc(OC)c(OC)cc3n2)CC1	inactive
COc1cc2nc(N3CCN(C(=O)c4ccc(Br)cc4)CC3)nc(N)c2cc1OC	Active
CCOc1cc2nc(N3CCN(C(=O)Cc4ccc(OCc5ccccc5)cc4)CC3)nc(N)c2cc1OCC	inactive
COc1cc2nc(N3CCN(C(=O)c4ccncc4)CC3)nc(N)c2cc1OC	inactive
COc1cc2nc(N3CCN(C(=O)c4ccc(-c5ccccc5)cc4)CC3)nc(N)c2cc1OC	Active
COc1cc2nc(N3CCN(C(=O)c4ccco4)CC3)nc(N)c2cc1OC	inactive
COc1cc2nc(N3CCN(C(=O)CCCCCCCCCCC(=O)N4CCN(c5nc(N)c6cc(OC)c(OC)cc6n5)CC4)CC3)nc(N)c2cc1OC	Active
COc1cc2nc(N3CCN(C(=O)Cc4ccc(OCc5ccccc5)cc4)CC3)nc(NC(C)=O)c2cc1OC	inactive
CCCCCC(=O)N1CCN(c2nc(N)c3cc(OC)c(OC)cc3n2)CC1	inactive
COc1cc2nc(N3CCN(C(=O)C4COc5ccccc5O4)CC3)nc(NC(C)=O)c2cc1OC (centres undefined)	inactive
COc1cc2nc(N3CCN(C(=O)C4CCCCC4)CC3)nc(N)c2cc1OC	inactive
COc1cc2nc(N3CCN(C(=O)c4ccc(Cl)c([N+](=O)[O-])c4)CC3)nc(N)c2cc1OC	inactive
COc1cc2nc(N3CCN(C(=O)C(C)c4ccccc4)CC3)nc(N)c2cc1OC (centres undefined)	Active

Other lines, results leading:

Activity	Structure (SMILES)
inactive	COc1ccc(C(=O)N2CCN(C(=O)c3ccc(OC)cc3)CC2)cc1
inactive	COc1cc2nc(N3CCN(C(=O)Cc4ccc(OCc5ccccc5)cc4)CC3)nc(N3CCCCC3)c2cc1OC
inactive	COc1cc2nc(N3CCN(C(=O)c4ccno4)CC3)nc(N)c2cc1OC
Active	COc1cc2nc(N3CCN(C(=O)c4ccc(I)cc4)CC3)nc(N)c2cc1OC
inactive	COc1cc2nc(N3CCN(C(=O)CCCCC(=O)N4CCN(c5nc(N)c6cc(OC)c(OC)cc6n5)CC4)CC3)nc(N)c2cc1OC
Active	COc1cc2nc(N3CCN(C(=O)c4ccc5c(c4)OCO5)CC3)nc(N)c2cc1OC
inactive	CSc1ccc(C(=O)N2CCN(C(=O)c3ccc(SC)cc3)CC2)cc1
inactive	COc1cc2nc(N3CCN(C(C)=O)CC3)nc(N)c2cc1OC
inactive	COc1cc2nc(N3CCN(C(=O)c4cccs4)CC3)nc(N)c2cc1OC
Active	CCc1ccc(C(=O)N2CCN(c3nc(N)c4cc(OC)c(OC)cc4n3)CC2)cc1
Active	COc1cc2nc(N3CCN(C(=O)Cc4ccccc4)CC3)nc(N)c2cc1OC
inactive	COc1ccc(C(=O)N2CCN(c3nc(N)c4cc(OC)c(OC)cc4n3)CC2)cc1
inactive	COc1cc2nc(N3CCN(C(=O)c4ccccn4)CC3)nc(N)c2cc1OC

system: MDA-MB-231; assay: Anticlonogenic activity against human MDA-MB-231 cells up to 10 uM after 14 days by crystal violet staining-based assay; format: functional, cell-based
Method in brief: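 Parental MDA-MB-231 cells, 1000/well, cultured 24 h, then exposed to 0, 0.08, 0.4, 2 or 10 µM compound in 0.5% DMSO for 14 days. Colonies were fixed in 4% paraformaldehyde, rinsed in 20% methanol and stained with 0.5% crystal violet. Three independent experiments.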

Structure (SMILES)	Activity
COc1cc2nc(N3CCN(C(=O)Cc4ccc(OCc5ccccc5)cc4)CC3)nc(N)c2cc1OC	Active
COc1cc2nc(N3CCN(C(=O)CCCCCCCCCCC(=O)N4CCN(c5nc(N)c6cc(OC)c(OC)cc6n5)CC4)CC3)nc(N)c2cc1OC	Active
CCCCCC(=O)N1CCN(c2nc(N)c3cc(OC)c(OC)cc3n2)CC1	Active
